# Measured values from ChEMBL document CHEMBL4689842, “EUbOPEN Chemogenomics Library wave 1” (2021).
# Legend:
# Type in all cases: toxicity, cell-based
# [1] = tested on: Fibroblast; assay: Incucyte cell viability with human fibroblast; details: 10 µM, compound concentration 10 uM; also: filed as whole numbers so only -1 and 0 and 1 occur
# [2] = tested on: U2OS; assay: Incucyte cell viability with U2OS; details: human, 10 µM, compound concentration 10 uM; also: filed as whole numbers so only -1 and 0 and 1 occur
# [3] = tested on: Fibroblast; assay: Multiplex assay against human fibroblast
# In short: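 Phenotypes for tubulin, mitochondrial mass and membrane permeability are expressed as per cents of healthy-nucleus cells. Cells were stained live at seeding with Hoechst33342, BioTracker Green Microtubule Cytoskeleton Dye, MitoTracker Red and Annexin V Alexa Fluor 680, then imaged after compound addition on a CQ1 microscope at 37°C and 5% CO2. Machine-learning gating in CellPathfinder separated Hoechst high-intensity objects from normal cells, divided normal cells by nuclear state (healthy, pyknosed, fragmented) and divided pyknosed cells into mitotic or apoptotic.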
# [4] = tested on: HEK-293T; assay: Incucyte cell viability with HEK293T; details: human, 10 µM, compound concentration 10 uM; also: filed as whole numbers so only -1 and 0 and 1 occur
# [5] = 0 h, replicate number 2, timepoint 0 hours
# [6] = 12 h, replicate number 1, timepoint 12 hours
# [7] = 18 h, replicate number 1, timepoint 18 hours
# [8] = 24 h, replicate number 1, timepoint 24 hours
# [9] = 6 h, replicate number 1, timepoint 6 hours
# [10] = 12 h, 1 µM, compound concentration 1 uM, replicate 1
# [11] = 12 h, 1 µM, compound concentration 1 uM, replicate 2
# [12] = 12 h, 10 µM, compound concentration 10 uM, replicate 1
# [13] = 12 h, 10 µM, compound concentration 10 uM, replicate 2
# [14] = 24 h, 1 µM, compound concentration 1 uM, replicate 1
# [15] = 24 h, 1 µM, compound concentration 1 uM, replicate 2
# [16] = 24 h, 10 µM, compound concentration 10 uM, replicate 1
# [17] = 24 h, 10 µM, compound concentration 10 uM, replicate 2
# [18] = 48 h, 1 µM, compound concentration 1 uM, replicate 1
# [19] = 48 h, 1 µM, compound concentration 1 uM, replicate 2
# [20] = 48 h, 10 µM, compound concentration 10 uM, replicate 1
# [21] = 48 h, 10 µM, compound concentration 10 uM, replicate 2
smiles,measurement,setting,value
COc1cc2c(NC3CCN(C(C)C)CC3)nc(N3CCC(F)(F)CC3)nc2cc1OCCCN1CCCC1,Growth Rate,[1]; [5],0
same,Growth Rate,"[1]; 6 h, replicate number 2, timepoint 6 hours",1
same,Growth Rate,[1]; [6],1
same,Growth Rate,[1]; [7],1
same,Growth Rate,"[1]; 18 h, replicate number 2, timepoint 18 hours",0
same,Growth Rate,[1]; [8],1
same,Growth Rate,"[1]; 24 h, replicate number 2, timepoint 24 hours",0
same,Growth Rate,"[2]; 0 h, replicate number 1, timepoint 0 hours",1
same,Growth Rate,[2]; [5],0
same,Growth Rate,[2]; [9],1
same,Growth Rate,[2]; [6],1
same,Growth Rate,[2]; [7],1
same,Growth Rate,[2]; [8],1
same,Population Apoptotic (%),[3]; [10],70%
same,Population Fragmented Nuclei (%),[3]; [10],30%
same,Population Healthy Nuclei (%),[3]; [10],48%
same,Population Hoechst High Intensity Objects (%),[3]; [10],11%
same,Population Membrane Permeable-Phenotype (%),[3]; [10],16%
same,Population Mitochondria Different-Phenotype (%),[3]; [10],11%
same,Population Mitotic Cells (%),[3]; [10],29%
same,Population Normal (%),[3]; [10],88%
same,Population Pyknosed Nuclei (%),[3]; [10],21%
same,Population Tubulin-Different-Phenotype (%),[3]; [10],38%
same,Total Cell Count,[3]; [10],127
same,Population Apoptotic (%),[3]; [11],30%
same,Population Fragmented Nuclei (%),[3]; [11],20%
same,Population Healthy Nuclei (%),[3]; [11],67%
same,Population Hoechst High Intensity Objects (%),[3]; [11],5%
same,Population Membrane Permeable-Phenotype (%),[3]; [11],3%
same,Population Mitochondria Different-Phenotype (%),[3]; [11],22%
same,Population Mitotic Cells (%),[3]; [11],70%
same,Population Normal (%),[3]; [11],94%
same,Population Pyknosed Nuclei (%),[3]; [11],11%
same,Population Tubulin-Different-Phenotype (%),[3]; [11],19%
same,Total Cell Count,[3]; [11],105
same,Population Apoptotic (%),[3]; [12],61%
same,Population Fragmented Nuclei (%),[3]; [12],16%
same,Population Healthy Nuclei (%),[3]; [12],47%
same,Population Hoechst High Intensity Objects (%),[3]; [12],33%
same,Population Membrane Permeable-Phenotype (%),[3]; [12],10%
same,Population Mitochondria Different-Phenotype (%),[3]; [12],13%
same,Population Mitotic Cells (%),[3]; [12],38%
same,Population Normal (%),[3]; [12],66%
same,Population Pyknosed Nuclei (%),[3]; [12],35%
same,Population Tubulin-Different-Phenotype (%),[3]; [12],35%
same,Total Cell Count,[3]; [12],239
same,Population Apoptotic (%),[3]; [13],66%
same,Population Fragmented Nuclei (%),[3]; [13],11%
same,Population Healthy Nuclei (%),[3]; [13],76%
same,Population Hoechst High Intensity Objects (%),[3]; [13],8%
same,Population Membrane Permeable-Phenotype (%),[3]; [13],66%
same,Population Mitochondria Different-Phenotype (%),[3]; [13],97%
same,Population Mitotic Cells (%),[3]; [13],33%
same,Population Normal (%),[3]; [13],91%
same,Population Pyknosed Nuclei (%),[3]; [13],11%
same,Population Tubulin-Different-Phenotype (%),[3]; [13],97%
same,Total Cell Count,[3]; [13],89
same,Population Apoptotic (%),[3]; [14],65%
same,Population Fragmented Nuclei (%),[3]; [14],35%
same,Population Healthy Nuclei (%),[3]; [14],47%
same,Population Hoechst High Intensity Objects (%),[3]; [14],20%
same,Population Membrane Permeable-Phenotype (%),[3]; [14],15%
same,Population Mitochondria Different-Phenotype (%),[3]; [14],4%
same,Population Mitotic Cells (%),[3]; [14],34%
same,Population Normal (%),[3]; [14],79%
same,Population Pyknosed Nuclei (%),[3]; [14],17%
same,Population Tubulin-Different-Phenotype (%),[3]; [14],34%
same,Total Cell Count,[3]; [14],167
same,Population Apoptotic (%),[3]; [15],29%
same,Population Fragmented Nuclei (%),[3]; [15],14%
same,Population Healthy Nuclei (%),[3]; [15],68%
same,Population Hoechst High Intensity Objects (%),[3]; [15],8%
same,Population Membrane Permeable-Phenotype (%),[3]; [15],2%
same,Population Mitochondria Different-Phenotype (%),[3]; [15],7%
same,Population Mitotic Cells (%),[3]; [15],70%
same,Population Normal (%),[3]; [15],91%
same,Population Pyknosed Nuclei (%),[3]; [15],16%
same,Population Tubulin-Different-Phenotype (%),[3]; [15],12%
same,Total Cell Count,[3]; [15],113
same,Population Apoptotic (%),[3]; [16],63%
same,Population Fragmented Nuclei (%),[3]; [16],22%
same,Population Healthy Nuclei (%),[3]; [16],42%
same,Population Hoechst High Intensity Objects (%),[3]; [16],37%
same,Population Membrane Permeable-Phenotype (%),[3]; [16],4%
same,Population Mitochondria Different-Phenotype (%),[3]; [16],9%
same,Population Mitotic Cells (%),[3]; [16],36%
same,Population Normal (%),[3]; [16],62%
same,Population Pyknosed Nuclei (%),[3]; [16],35%
same,Population Tubulin-Different-Phenotype (%),[3]; [16],43%
same,Total Cell Count,[3]; [16],271
same,Population Apoptotic (%),[3]; [17],90%
same,Population Fragmented Nuclei (%),[3]; [17],18%
same,Population Healthy Nuclei (%),[3]; [17],59%
same,Population Hoechst High Intensity Objects (%),[3]; [17],7%
same,Population Membrane Permeable-Phenotype (%),[3]; [17],82%
same,Population Mitochondria Different-Phenotype (%),[3]; [17],100%
same,Population Mitotic Cells (%),[3]; [17],9%
same,Population Normal (%),[3]; [17],92%
same,Population Pyknosed Nuclei (%),[3]; [17],22%
same,Population Tubulin-Different-Phenotype (%),[3]; [17],96%
same,Total Cell Count,[3]; [17],112
same,Population Apoptotic (%),[3]; [18],52%
same,Population Fragmented Nuclei (%),[3]; [18],44%
same,Population Healthy Nuclei (%),[3]; [18],43%
same,Population Hoechst High Intensity Objects (%),[3]; [18],26%
same,Population Membrane Permeable-Phenotype (%),[3]; [18],12%
same,Population Mitochondria Different-Phenotype (%),[3]; [18],2%
same,Population Mitotic Cells (%),[3]; [18],47%
same,Population Normal (%),[3]; [18],73%
same,Population Pyknosed Nuclei (%),[3]; [18],12%
same,Population Tubulin-Different-Phenotype (%),[3]; [18],29%
same,Total Cell Count,[3]; [18],231
same,Population Apoptotic (%),[3]; [19],69%
same,Population Fragmented Nuclei (%),[3]; [19],47%
same,Population Healthy Nuclei (%),[3]; [19],44%
same,Population Hoechst High Intensity Objects (%),[3]; [19],34%
same,Population Membrane Permeable-Phenotype (%),[3]; [19],6%
same,Population Mitochondria Different-Phenotype (%),[3]; [19],0%
same,Population Mitotic Cells (%),[3]; [19],30%
same,Population Normal (%),[3]; [19],65%
same,Population Pyknosed Nuclei (%),[3]; [19],7%
same,Population Tubulin-Different-Phenotype (%),[3]; [19],20%
same,Total Cell Count,[3]; [19],249
same,Population Apoptotic (%),[3]; [20],37%
same,Population Fragmented Nuclei (%),[3]; [20],19%
same,Population Healthy Nuclei (%),[3]; [20],45%
same,Population Hoechst High Intensity Objects (%),[3]; [20],41%
same,Population Membrane Permeable-Phenotype (%),[3]; [20],6%
same,Population Mitochondria Different-Phenotype (%),[3]; [20],5%
same,Population Mitotic Cells (%),[3]; [20],62%
same,Population Normal (%),[3]; [20],58%
same,Population Pyknosed Nuclei (%),[3]; [20],35%
same,Population Tubulin-Different-Phenotype (%),[3]; [20],32%
same,Total Cell Count,[3]; [20],362
same,Population Apoptotic (%),[3]; [21],23%
same,Population Fragmented Nuclei (%),[3]; [21],22%
same,Population Hoechst High Intensity Objects (%),[3]; [21],47%
same,Population Membrane Permeable-Phenotype (%),[3]; [21],4%
same,Population Mitochondria Different-Phenotype (%),[3]; [21],0%
same,Population Mitotic Cells (%),[3]; [21],76%
same,Population Normal (%),[3]; [21],52%
same,Population Pyknosed Nuclei (%),[3]; [21],32%
same,Population Tubulin-Different-Phenotype (%),[3]; [21],34%
same,Total Cell Count,[3]; [21],426
same,Growth Rate,[4]; [5],1
same,Growth Rate,[4]; [9],0
same,Growth Rate,[4]; [6],0
same,Growth Rate,[4]; [7],0
same,Growth Rate,[4]; [8],0
